This passage reports folding enthalpy and Tm results from the array DNA melting data of Ke et al. (doi:10.1101/2024.01.08.574731).

A short description of data set [1]: folding enthalpy; higher = less favourable; fluorescence melt of hairpins on a sequencing array, two-state fit. The settings on record: sodium 0.088 M. The essentials:
(§1)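 Library hairpins on a sequenced MiSeq flow cell carried annealed Cy3 and quencher oligos, and their Cy3 fluorescence was imaged in 50 mM Na-HEPES pH 8.0 with 25 mM NaCl, in 2.5 °C steps up to 60 °C. Signals were normalised to Cy3 before quenching and to control constructs. Melting temperature and folding enthalpy were obtained from bootstrapped two-state fits, combined by inverse-variance weighting across four replicates, and the fitted temperatures were then raised by 9.35 °C to match UV melts.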

Data set [2] is described as follows: melting temperature; fluorescence melt of hairpins on a sequencing array, two-state fit, raised by 9.35 °C to match UV melts. The settings on record: sodium 0.088 M. The essentials: as §1

On to GTGGGTGGAAACACCTAC ((.((((....)))).)), for which the folding enthalpy in data set [1] was -21.3 kcal/mol. Further, the Tm in data set [2] amounted to 51 °C.

As to GTGGGTGGAAACACCTGC (..((((....))))..), the folding enthalpy in data set [1] is -14.7 kcal/mol. For the same sequence, the Tm in data set [2] was 43 °C.

In the case of GTGGTAACGAAAGTTCAC (((..(((....)))))), in data set [1], the folding enthalpy was -10.7 kcal/mol. Besides, the Tm in data set [2] was 35.7 °C.

As to GTGGTAGCGAAAGCTCAC (((..(((....)))))), in data set [1], the folding enthalpy is -18.1 kcal/mol. Also, in data set [2], the Tm is 43.8 °C.

In the case of GTGGTCGAAAGACCCCAC ((((((....)))..))), the folding enthalpy in data set [1] is -9.79 kcal/mol. In data set [2], the Tm was 38 °C.

Consider GTGGTCGAAAGACCGCAC ((((((....)))..))), for which, in data set [1], the folding enthalpy is -11.6 kcal/mol. Also, in data set [2], the Tm was found to be 55.6 °C.

Consider GTGGTCGAAAGACGCAC ((((((....))).))), for which the folding enthalpy in data set [1] is -16.3 kcal/mol. In addition, the Tm in data set [2] was 49.3 °C.

In the case of GTGGTCGAAAGACGGCAC ((((((....)))..))), the folding enthalpy in data set [1] was -16.8 kcal/mol. Besides, the Tm in data set [2] came out at 38.5 °C.

Take GTGGTCGAAAGACTCAC ((((((....))).))): the folding enthalpy in data set [1] was -19.6 kcal/mol. Further, the Tm in data set [2] is 46.2 °C.

Take GTGGTCGCGAAAGCGCAC (((..(((....)))))): the folding enthalpy in data set [1] was -12.4 kcal/mol. Besides, the Tm in data set [2] came to 44.9 °C.

Consider GTGGTCGGAAACGACTAC ((.((((....)))).)), for which, in data set [1], the folding enthalpy is -30 kcal/mol. In addition, the Tm in data set [2] is 53.7 °C.

As for GTGGTCGGAAACGATCGC (.(.(((....))).).), the folding enthalpy in data set [1] was -22.4 kcal/mol. The Tm in data set [2] was determined as 46.1 °C.

On to GTGGTCTCGAAAGAGCAC (((..(((....)))))), for which, in data set [1], the folding enthalpy was -25.9 kcal/mol. Also, the Tm in data set [2] was 48.8 °C.

Turning to GTGGTGGGAAACCACCGC (.(((((....))))).), the folding enthalpy in data set [1] was -29.4 kcal/mol. For the same sequence, in data set [2], the Tm came out at 60.5 °C.

Regarding GTGGTGGGAAACCACTAC ((.((((....)))).)), in data set [1], the folding enthalpy was -22.5 kcal/mol. Moreover, in data set [2], the Tm is 56.1 °C.

Take GTGGTGGGAAACCACTGC (..((((....))))..): the folding enthalpy in data set [1] is -24.2 kcal/mol. In data set [2], the Tm amounted to 55.1 °C.

Take GTGGTTCGAAAGAATCAC (((.(((....))).))): in data set [1], the folding enthalpy is -47.5 kcal/mol. In addition, the Tm in data set [2] turned out to be 53.7 °C.

Regarding GTGGTTGAAAAACCAC ((((((....)))))), the folding enthalpy in data set [1] was -37.8 kcal/mol. In data set [2], the Tm turned out to be 59.7 °C.

Turning to GTGGTTGGAAACAATCAC (((.(((....))).))), the folding enthalpy in data set [1] is -36.6 kcal/mol. In addition, in data set [2], the Tm came to 47.7 °C.

Take GTGTAACGAAAGTTCAC (((.(((....)))))): in data set [1], the folding enthalpy is -20 kcal/mol. The Tm in data set [2] came to 44.6 °C.

Turning to GTGTAAGGAAACCTACAC (((((.(....).))))), the folding enthalpy in data set [1] was -30.6 kcal/mol. The Tm in data set [2] is 38.1 °C.

Regarding GTGTAAGGAAACTTATAC ((.((((....)))).)), in data set [1], the folding enthalpy is -19.6 kcal/mol. The Tm in data set [2] was determined as 33.8 °C.

In the case of GTGTACCCGAAAGGGCAC (((..(((....)))))), in data set [1], the folding enthalpy was -20.6 kcal/mol. The Tm in data set [2] came out at 48.3 °C.

Take GTGTACGAAAGTAGGCAC ((((((....)))..))): the folding enthalpy in data set [1] is -16.5 kcal/mol. Besides, the Tm in data set [2] came out at 32.8 °C.

In the case of GTGTAGAAATACAC (((((....))))), the folding enthalpy in data set [1] is -21.8 kcal/mol. For the same sequence, the Tm in data set [2] came out at 41.6 °C.

For GTGTAGCGAAAGCTCAC (((.(((....)))))), the folding enthalpy in data set [1] is -23.2 kcal/mol. Further, in data set [2], the Tm is 51.8 °C.

For GTGTAGGAAACTACAC ((((((....)))))), in data set [1], the folding enthalpy was -38.1 kcal/mol. In addition, the Tm in data set [2] is 53.5 °C.

On to GTGTAGGGAAACCTATAC ((.((((....)))).)), for which the folding enthalpy in data set [1] is -24.8 kcal/mol. For the same sequence, the Tm in data set [2] stood at 38.2 °C.

Take GTGTAGTCGAAAGACCAC (((..(((....)))))): the folding enthalpy in data set [1] was -19.5 kcal/mol. Also, the Tm in data set [2] amounted to 42.1 °C.

As to GTGTATCGAAAGATCAC (((.(((....)))))), the folding enthalpy in data set [1] is -29.4 kcal/mol. For the same sequence, the Tm in data set [2] was determined as 46 °C.

In the case of GTGTATCGAAAGATCCAC (((.(((....))).))), the folding enthalpy in data set [1] is -33.5 kcal/mol. The Tm in data set [2] amounted to 41.2 °C.

For GTGTATGCGAAAGCACAC (((..(((....)))))), in data set [1], the folding enthalpy is -22.1 kcal/mol. Besides, the Tm in data set [2] is 45.4 °C.

In the case of GTGTATTCGAAAGAACAC (((..(((....)))))), the folding enthalpy in data set [1] is -19.1 kcal/mol. In addition, in data set [2], the Tm was found to be 32.8 °C.

Take GTGTCAACGAAAGTTCAC (((..(((....)))))): in data set [1], the folding enthalpy was -8.71 kcal/mol. Besides, the Tm in data set [2] was determined as 29.8 °C.

For the sequence GTGTCAGGAAACTGACAC (((((((....))))))), the folding enthalpy in data set [1] was -37 kcal/mol. Moreover, in data set [2], the Tm was 66.4 °C.

As for GTGTCCACGAAAGTGCAC (((..(((....)))))), the folding enthalpy in data set [1] is -15.1 kcal/mol. For the same sequence, in data set [2], the Tm worked out at 39.3 °C.

Take GTGTCCCCGAAAGGGCAC (((..(((....)))))): in data set [1], the folding enthalpy was -21.4 kcal/mol. Also, in data set [2], the Tm is 49.6 °C.
